Test results from ChEMBL document CHEMBL1926520, “13,13-Dimethyl-des-C,D analogues of (20S)-1α,25-dihydroxy-2-methylene-19-norvitamin D₃ (2MD): total synthesis, docking to the VDR, and biological evaluation” (Bioorg Med Chem, 2011).

Columns and labels:
HL-60 [1] = test: Induction of human HL60 cell differentiation after 4 days by nitro blue tetrazolium reduction assay relative to 1alpha,25(OH)2D3; assay type: functional
Outline: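 HL-60 cells were grown in RPMI-1640 with 10% FBS at 37 °C and 5% CO2, plated at 1.2×10^5 cells/plate, and treated in duplicate 18 h later (ethanol <0.2% final). After 4 days, NBT reduction was scored by counting formazan-positive cells among 200. […] The experiment was repeated 2–3 times.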

Vitamin D3 receptor [2] = biological target: T1, Vitamin D3 receptor (Rattus norvegicus, UniProt P13053); test: Agonist activity at rat VDR in ROS 17/2.8 cells transfected with Cyp24a1 reporter plasmid assessed as increase in Cyp24a1 transcription after 16 hrs by luciferase reporter gene assay; assay type: functional, cell-based
T1 sequence (P13053 whole entry): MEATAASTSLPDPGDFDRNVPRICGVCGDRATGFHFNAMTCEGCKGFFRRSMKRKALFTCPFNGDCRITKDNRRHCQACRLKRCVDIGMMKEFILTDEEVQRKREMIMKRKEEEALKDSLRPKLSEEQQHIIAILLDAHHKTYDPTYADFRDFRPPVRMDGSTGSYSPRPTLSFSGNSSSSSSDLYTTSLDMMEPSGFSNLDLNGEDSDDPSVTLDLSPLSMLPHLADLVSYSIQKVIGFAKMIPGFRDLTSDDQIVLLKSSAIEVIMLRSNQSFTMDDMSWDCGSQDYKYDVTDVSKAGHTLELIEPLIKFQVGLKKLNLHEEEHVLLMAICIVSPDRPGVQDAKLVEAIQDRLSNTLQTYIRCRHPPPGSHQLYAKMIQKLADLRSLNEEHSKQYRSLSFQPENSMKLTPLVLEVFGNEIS
Outline: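 ROS 17/2.8 osteosarcoma (bone) cells stably carrying a Cyp24a1 promoter–luciferase reporter were given a range of doses. Cells were harvested 16 h after dosing and luciferase was read on a luminometer. Duplicates were run on two–three separate occasions.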

Rattus norvegicus [3] = test: Calcium mobilization in vitamin-D deficient weanling rat bone assessed as increase in serum calcium level at 2.1 ug/kg, ip administered daily for 7 consecutive days measured 24 hrs after last dose relative to vehicle treated control; assay type: functional
Outline: (§1)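 Vitamin D-deficient rats were kept on a low-calcium diet and in the final week dosed ip once daily for 7 consecutive days in 0.1 ml propylene glycol/ethanol (95:5). Controls received vehicle only. Serum Ca (mg/dL) was measured 24 h after the last dose and reported as the increase over vehicle-treated rats, average ± SEM, with 5–6 rats per group.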

Rattus norvegicus [4] = test: Calcium mobilization in vitamin-D deficient weanling rat bone assessed as increase in serum calcium level at 19 ug/kg, ip administered daily for 7 consecutive days measured 24 hrs after last dose relative to vehicle treated control; assay type: functional; outline: as §1
Rattus norvegicus [5] = test: Calcium mobilization in vitamin-D deficient weanling rat bone assessed as increase in serum calcium level at 6.5 ug/kg, ip administered daily for 7 consecutive days measured 24 hrs after last dose relative to vehicle treated control; assay type: functional; outline: as §1
Rattus norvegicus [6] = test: Calcium mobilization in vitamin-D deficient weanling rat bone assessed as increase in serum calcium level at 97 ug/kg, ip administered daily for 7 consecutive days measured 24 hrs after last dose relative to vehicle treated control; assay type: functional; outline: as §1
Rattus norvegicus [7] = test: Calcium transport in vitamin-D deficient weanling rat intestine assessed as intestinal calcium level at 2.1 ug/kg, ip administered daily for 7 consecutive days measured 24 hrs after last dose; assay type: functional
Outline: (§2)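 Vitamin D-deficient rats were kept on a low-calcium diet and dosed ip daily for 7 consecutive days in the last week, in 0.1 ml propylene glycol/ethanol (95:5), with vehicle-only controls. Measurements were taken 24 h after the final dose. Intestinal calcium transport was expressed as the rise in serosal/mucosal (S/M) ratio over vehicle, average ± SEM, with 5–6 rats per group.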

Rattus norvegicus [8] = test: Calcium transport in vitamin-D deficient weanling rat intestine assessed as intestinal calcium level at 19 ug/kg, ip administered daily for 7 consecutive days measured 24 hrs after last dose; assay type: functional; outline: as §2
Rattus norvegicus [9] = test: Calcium transport in vitamin-D deficient weanling rat intestine assessed as intestinal calcium level at 6.5 ug/kg, ip administered daily for 7 consecutive days measured 24 hrs after last dose; assay type: functional; outline: as §2
Rattus norvegicus [10] = test: Calcium transport in vitamin-D deficient weanling rat intestine assessed as intestinal calcium level at 97 ug/kg, ip administered daily for 7 consecutive days measured 24 hrs after last dose; assay type: functional; outline: as §2
HL-60 [11] = test: Induction of human HL60 cell differentiation after 4 days by nitro blue tetrazolium reduction assay; assay type: functional, cell-based; conditions: HL-60, 96 h
Vitamin D3 receptor [12] = biological target: T1, Vitamin D3 receptor; test: Displacement of [3H]-1alpha,25(OH)2D3 from recombinant rat VDR by scintillation counting
Outline: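 It was incubated overnight on ice with 1 nM final [3H]-1α,25(OH)2D3 plus unlabeled ligand in ethanol (<10% final). Bound ligand was collected on hydroxylapatite, washed and counted by scintillation. […] Duplicates were run on two–three occasions.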

Rattus norvegicus [13] = test: Calcium mobilization in vitamin-D deficient weanling rat bone assessed as increase in serum calcium level at 1.9 ug/kg, ip administered daily for 7 consecutive days measured 24 hrs after last dose relative to vehicle treated control; assay type: functional; outline: as §1
Rattus norvegicus [14] = test: Calcium mobilization in vitamin-D deficient weanling rat bone assessed as increase in serum calcium level at 5.7 ug/kg, ip administered daily for 7 consecutive days measured 24 hrs after last dose relative to vehicle treated control; assay type: functional; outline: as §1
Rattus norvegicus [15] = test: Calcium mobilization in vitamin-D deficient weanling rat bone assessed as increase in serum calcium level at 22.8 ug/kg, ip administered daily for 7 consecutive days measured 24 hrs after last dose relative to vehicle treated control; assay type: functional; outline: as §1
Rattus norvegicus [16] = test: Calcium mobilization in vitamin-D deficient weanling rat bone assessed as increase in serum calcium level at 0.2 ug/kg, ip administered daily for 7 consecutive days measured 24 hrs after last dose relative to vehicle treated control; assay type: functional; outline: as §1
Rattus norvegicus [17] = test: Calcium mobilization in vitamin-D deficient weanling rat bone assessed as increase in serum calcium level at 0.7 ug/kg, ip administered daily for 7 consecutive days measured 24 hrs after last dose relative to vehicle treated control; assay type: functional; outline: as §1
Rattus norvegicus [18] = test: Calcium transport in vitamin-D deficient weanling rat intestine assessed as intestinal calcium level at 0.2 ug/kg, ip administered daily for 7 consecutive days measured 24 hrs after last dose; assay type: functional; outline: as §2
Rattus norvegicus [19] = test: Calcium transport in vitamin-D deficient weanling rat intestine assessed as intestinal calcium level at 0.7 ug/kg, ip administered daily for 7 consecutive days measured 24 hrs after last dose; assay type: functional; outline: as §2

EC50 (Vitamin D3 receptor [2]) [nM] | EC50 (HL-60 [11]) [nM] | Ki (Vitamin D3 receptor [12]) [nM] | Structure (SMILES) | Ratio EC50 (HL-60 [1]) | Activity (Rattus norvegicus [3]) [mg/dL] | Activity (Rattus norvegicus [4]) [mg/dL] | Activity (Rattus norvegicus [5]) [mg/dL] | Activity (Rattus norvegicus [6]) [mg/dL] | Activity (Rattus norvegicus [7]) [mg/dL] | Activity (Rattus norvegicus [8]) [mg/dL] | Activity (Rattus norvegicus [9]) [mg/dL] | Activity (Rattus norvegicus [10]) [mg/dL] | Activity (Rattus norvegicus [13]) [mg/dL] | Activity (Rattus norvegicus [14]) [mg/dL] | Activity (Rattus norvegicus [15]) [mg/dL] | Activity (Rattus norvegicus [16]) [mg/dL] | Activity (Rattus norvegicus [17]) [mg/dL] | Activity (Rattus norvegicus [18]) [mg/dL] | Activity (Rattus norvegicus [19]) [mg/dL]
2 | 6 | 2 | C=C1[C@H](O)CC(=C/C=C/CC(C)(C)C[C@@H](C)CCCC(C)(C)O)C[C@H]1O | 2 | 0.2 | 0.4 | 0.6 | 0.3 | 0 | 1 | 0.4 | 2.6 | – | – | – | – | – | – | –
30 | – | 10 | C=C1[C@H](O)CC(=C/C=C\CC(C)(C)C[C@@H](C)CCCC(C)(C)O)C[C@H]1O | – | – | – | 0.2 | – | – | – | 0.1 | – | – | – | – | – | – | – | –
– | – | – | C=C1[C@H](O)CC(=C/C=C/CCC[C@@H](C)CCCC(C)(C)O)C[C@H]1O | 100 | – | – | – | – | – | – | – | – | -0.2 | 0.1 | 0.2 | – | – | – | –
– | – | – | C=C1/C(=C\C=C2/CCC[C@]3(C)[C@@H]([C@H](C)CCCC(C)(C)O)CC[C@@H]23)C[C@@H](O)C[C@@H]1O [CALCITRIOL] | – | 1.9 | 3.9 | – | – | 4.2 | 5.9 | – | – | – | – | – | 0.5 | 1.3 | 4.2 | 2.8
